T cruzi growth-1 – T. cruzi proliferation inhibition; T. cruzi beta-gal in NIH3T3, GalScreen luminescence, 90 h; inhibition, % at 8.34 µM; actives 5.9% (n = 77,000);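 active = mean inhibition above about 93%, with at least 55% of replicates each passing it, limit read from the data, passing the limit was not always enough; inconclusive = only one of those two conditions holds; inactive = neither condition holds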
IDH1 R132H inh – IDH1 R132H (human) inhibition | O75874 | actives 0.18% (n = 70,000) | IDH1 R132H reductase, diaphorase/resazurin fluorescence, 60 min | AID 624101 | inhibition, % at 10 µM; in the data active = inhibition above about 34%; inconclusive = no clear call, values can overlap the other calls; inactive = below about 11%;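 note: 0% = DMSO and 100% = no enzyme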
Pf Dd2 growth – inhibitors of Plasmodium falciparum Dd2 growth; P. falciparum Dd2 growth, SYBR Green, 72 h; active compounds read low; activity change, % at 10 µM; actives 2.3% (n = 94,000); AID 1159554; in the data active = activity change below about -80%; inconclusive = no clear call, values can overlap the other calls
GASC1 inh – blocks human GASC-1 (KDM4C) demethylase activity. actives 0.15% (n = 96,000). inhibition, % at 12.5 µM. GST-KDM4C 2-372, H3K9me3 peptide, LANCE TR-FRET. Q9H3R0. AID 720574;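 active = mean replicate inhibition above about 25%, with at least 55% of replicates also reaching it, limit read from the data, passing the limit was not always enough; inconclusive = only one of those two conditions met; inactive = neither condition met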
Target sequence (Q9H3R0 2-372 limits assumed): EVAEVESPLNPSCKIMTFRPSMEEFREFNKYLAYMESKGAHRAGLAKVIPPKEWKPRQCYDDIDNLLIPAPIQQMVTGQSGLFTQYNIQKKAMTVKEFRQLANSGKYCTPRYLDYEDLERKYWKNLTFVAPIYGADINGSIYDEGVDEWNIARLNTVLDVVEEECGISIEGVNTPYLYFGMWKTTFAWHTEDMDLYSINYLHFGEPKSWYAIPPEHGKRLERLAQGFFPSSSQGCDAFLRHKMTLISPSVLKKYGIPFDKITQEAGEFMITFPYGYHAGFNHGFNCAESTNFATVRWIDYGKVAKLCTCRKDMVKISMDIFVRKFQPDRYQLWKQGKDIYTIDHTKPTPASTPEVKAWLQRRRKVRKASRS
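Material: N-terminal GST-fused human GASC-1 (KDM4C) fragment, residues 2-372. Input: 10 nM enzyme. Incubation: enzyme reaction 30 min, then detection 60 min, both room temperature. Doses: one test concentration per compound. Read-out basis: inhibition from TR-FRET ratio decrease. Detection: LANCE TR-FRET, excitation 340 nm, emissions 618 and 671 nm.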
T cruzi growth-2 – Trypanosoma cruzi proliferation inhibition; actives 72% (n = 5,600); shares compounds with T cruzi growth-1; T. cruzi beta-gal in NIH3T3, GalScreen luminescence, 90 h; inhibition, % at 8.35 µM;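 active = mean replicate inhibition above about 95% and at least 55% of replicates individually reaching it, limit read from the data; inconclusive = only one of the two criteria is met; inactive = neither criterion is met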
T cruzi growth-3 – inhibitors of T. cruzi proliferation | shares compounds with T cruzi growth-1 | T. cruzi beta-gal in NIH3T3, GalScreen luminescence, 90 h | inhibition, % at 2.09 µM | actives 21% (n = 5,600) | AID 651740;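 active = mean inhibition above about 95%, with at least 55% of replicates also reaching it, limit read from the data; inconclusive = meets just one of the two conditions; inactive = meets neither condition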;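 note: plate controls were neutral control median for no effect and positive control median for full effect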
3T3 cytotox – NIH/3T3 (mouse) viability loss; shares compounds with T cruzi growth-1; NIH/3T3 viability, CellTiter-Glo ATP luminescence, 90 h; cytotoxicity (signal decrease), % at 8.35 µM; actives 14% (n = 5,600); AID 651742;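 active = mean signal decrease across replicates above about 35% based on untreated-well scatter, with enough replicates individually passing, limit read from the data; inconclusive = no rule stated though some were filed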;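 note: 0% = median of neutral control wells and 100% = median of positive control wells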
3T3 cytotox 2 – cytotoxicity in mouse NIH/3T3 fibroblasts; NIH/3T3 viability, CellTiter-Glo ATP luminescence, 90 h; shares compounds with T cruzi growth-1; AID 651744; actives 56% (n = 5,600); inhibition, % at 24.9 µM;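 active = mean loss of cell viability signal at or above a set limit, and enough replicates individually reaching it; inconclusive = meets only the mean limit or only the replicate share; inactive = meets neither condition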;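 note: 0% = median of neutral control wells and 100% = median of positive control wells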
* = called active by the depositor; ? = inconclusive; · = no result shown. In the library only some 5.9% were active in any assay of this set; here they are far more common.

SMILES | T cruzi growth-1 | IDH1 R132H inh | Pf Dd2 growth | GASC1 inh | T cruzi growth-2 | T cruzi growth-3 | 3T3 cytotox | 3T3 cytotox 2
COc1ccc(-c2ccc3c(c2)O[C@H](CN(C)C(=O)c2ccccc2F)[C@@H](C)CN([C@@H](C)CO)S3(=O)=O)cc1 | 106* | 0 | -69 | 0 | 105* | 68 | 12 | 54*
C[C@@H]1CN([C@H](C)CO)S(=O)(=O)c2ccc(-c3ccccc3)cc2O[C@@H]1CN(C)Cc1cccc(F)c1 | 124* | -6 | -52 | -2 | 112* | 88 | 12 | 104*
COc1ccc(CN(C)C[C@@H]2OCCCC[C@H](C)Oc3ccc(NC(=O)Nc4ccccc4)cc3C(=O)N([C@H](C)CO)C[C@@H]2C)cc1 | 114* | · | -23 | -1 | 88 | 109* | 43* | 107*
COCC(=O)Nc1ccc2c(c1)C(=O)N(C)[C@@H]1CC[C@@H](CC(=O)NCc3ccccc3)O[C@H]1CO2 | 70 | · | 3 | -1 | · | · | · | ·
Cc1ccc(S(=O)(=O)Nc2cccc3c2O[C@@H](CN(C)Cc2ccc(C(F)(F)F)cc2)[C@@H](C)CN([C@@H](C)CO)C3=O)cc1 | 61 | 0 | -23 | -2 | · | · | · | ·
COc1ccc(NC(=O)N[C@@H]2CC[C@H](CC(=O)NCc3ccccn3)O[C@H]2CO)cc1 | 5 | 0 | 12 | 0 | · | · | · | ·
COc1ccccc1C#Cc1ccc2c(c1)O[C@H](CN(C)Cc1ccccc1)[C@@H](C)CN([C@H](C)CO)S2(=O)=O | 114* | 2 | -77 | -3 | 99* | 112* | -47 | -16
COCC#Cc1cnc2c(c1)C(=O)N([C@@H](C)CO)C[C@@H](C)[C@H](CN(C)Cc1ccc(-c3ccccc3)cc1)O2 | 120* | · | -44 | 0 | 109* | 62 | 46* | 106*
COc1ccc(CN(C)C[C@@H]2OCCCC[C@@H](C)Oc3ccc(NS(=O)(=O)c4ccc(Cl)cc4)cc3C(=O)N([C@@H](C)CO)C[C@@H]2C)cc1 | ? | 2 | -35 | 0 | ? | 58 | 30 | 107*
Cc1cc(C(=O)Nc2cccc3c2O[C@H](CN(C)Cc2ccc(C(=O)Nc4ccccc4N)cc2)[C@H](C)CN([C@@H](C)CO)C3=O)n(C)n1 | 93* | · | -82* | -1 | 91 | 66 | 46* | 91*
COc1ccc(NC(=O)Nc2ccc3c(c2)C(=O)N([C@@H](C)CO)C[C@H](C)[C@H](CN(C)S(=O)(=O)c2ccc(C)cc2)OCCCC[C@H](C)O3)cc1 | 104* | 0 | -74 | 3 | 111* | 68 | -9 | -7
C[C@@H]1CN([C@@H](C)CO)C(=O)c2cc(NC(=O)CCCN(C)C)ccc2O[C@@H]1CN(C)Cc1ccc(Oc2ccccc2)cc1 | -141 | -1 | -4 | 2 | · | · | · | ·
CC(C)CC#Cc1ccc2c(c1)O[C@@H](CN(C)S(=O)(=O)c1ccc(F)cc1)[C@@H](C)CN([C@H](C)CO)S2(=O)=O | · | 0 | -29 | 0 | · | · | · | ·
C/C=C/c1ccc([C@H]2[C@@H](CO)N3CCCCN(C(=O)Nc4ccccc4F)C[C@@H]23)cc1 | 110* | · | 21 | -2 | 98* | 52 | -13 | 2
CC(C)NC(=O)N(C)C[C@H]1Oc2ccc(NC(=O)Cn3cnnn3)cc2CC(=O)N([C@@H](C)CO)C[C@@H]1C | -3 | 0 | 21 | 1 | · | · | · | ·
Cc1ccccc1S(=O)(=O)N1CCCCN2[C@H](C1)[C@@H](c1ccc(-c3cccc(F)c3)cc1)[C@@H]2CO | ? | · | 5 | -1 | 111* | 65 | 29 | 73*
COc1ccc2c3c([nH]c2c1)[C@H](CO)N(Cc1ccncc1)CC31CN(C(=O)Cc2ccncc2)C1 | · | · | -4 | 2 | · | · | · | ·
Cc1ccccc1S(=O)(=O)N1CC[C@H]2[C@H](CO)Nc3ccc(-c4ccc(C#N)cc4)cc3[C@H]21 | 115* | · | 7 | 2 | 107* | 77 | 52* | 69*
CN(C)C(=O)c1cccc(-c2ccc3c(c2)[C@H]2[C@H](CCN2C(=O)c2ccccc2F)[C@H](CO)N3)c1 | 99* | · | -10 | 1 | 103* | 83 | -7 | 15
C[C@H](CO)N1C[C@H](C)[C@@H](CN(C)S(=O)(=O)c2cccc(F)c2)Oc2ncc(C#CC3CC3)cc2C1=O | -88 | · | -56 | -1 | · | · | · | ·

High-throughput results (PubChem)
